Data: ChEMBL document CHEMBL1148017, “Radioiodination of new EGFR inhibitors as potential SPECT agents for molecular imaging of breast cancer” (Bioorg Med Chem, 2007)
The source made the active and inactive calls. No cut-off for these calls is given here.

Columns and labels:
A-431 = assay: Growth inhibition of human A431 cells by MTT assay; type: functional, cell-based
How it was run: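 A431 cells kept in high-glucose D-MEM with 10% foetal calf serum, 37 °C, 5% CO2. Plated at 3×10^3 cells/well and grown 24 h, then exposed to 1–50 µM compound (4 replicates) for 24, 48 and 72 h. MTT 1 mg/mL in phenol-red-free RPMI for 4 h, isopropanol solubilisation, A540 against 620 nm reference. % of untreated control plotted semi-log against concentration; IC50 read from the curve.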

[1] = molecular target: Epidermal growth factor receptor (Homo sapiens) (UniProt P00533); assay: Inhibition of EGFR autophosphorylation in human A431 cells at 1 uM; type: cell-based; conditions: A-431
Chain of Epidermal growth factor receptor (Homo sapiens) (P00533 whole entry): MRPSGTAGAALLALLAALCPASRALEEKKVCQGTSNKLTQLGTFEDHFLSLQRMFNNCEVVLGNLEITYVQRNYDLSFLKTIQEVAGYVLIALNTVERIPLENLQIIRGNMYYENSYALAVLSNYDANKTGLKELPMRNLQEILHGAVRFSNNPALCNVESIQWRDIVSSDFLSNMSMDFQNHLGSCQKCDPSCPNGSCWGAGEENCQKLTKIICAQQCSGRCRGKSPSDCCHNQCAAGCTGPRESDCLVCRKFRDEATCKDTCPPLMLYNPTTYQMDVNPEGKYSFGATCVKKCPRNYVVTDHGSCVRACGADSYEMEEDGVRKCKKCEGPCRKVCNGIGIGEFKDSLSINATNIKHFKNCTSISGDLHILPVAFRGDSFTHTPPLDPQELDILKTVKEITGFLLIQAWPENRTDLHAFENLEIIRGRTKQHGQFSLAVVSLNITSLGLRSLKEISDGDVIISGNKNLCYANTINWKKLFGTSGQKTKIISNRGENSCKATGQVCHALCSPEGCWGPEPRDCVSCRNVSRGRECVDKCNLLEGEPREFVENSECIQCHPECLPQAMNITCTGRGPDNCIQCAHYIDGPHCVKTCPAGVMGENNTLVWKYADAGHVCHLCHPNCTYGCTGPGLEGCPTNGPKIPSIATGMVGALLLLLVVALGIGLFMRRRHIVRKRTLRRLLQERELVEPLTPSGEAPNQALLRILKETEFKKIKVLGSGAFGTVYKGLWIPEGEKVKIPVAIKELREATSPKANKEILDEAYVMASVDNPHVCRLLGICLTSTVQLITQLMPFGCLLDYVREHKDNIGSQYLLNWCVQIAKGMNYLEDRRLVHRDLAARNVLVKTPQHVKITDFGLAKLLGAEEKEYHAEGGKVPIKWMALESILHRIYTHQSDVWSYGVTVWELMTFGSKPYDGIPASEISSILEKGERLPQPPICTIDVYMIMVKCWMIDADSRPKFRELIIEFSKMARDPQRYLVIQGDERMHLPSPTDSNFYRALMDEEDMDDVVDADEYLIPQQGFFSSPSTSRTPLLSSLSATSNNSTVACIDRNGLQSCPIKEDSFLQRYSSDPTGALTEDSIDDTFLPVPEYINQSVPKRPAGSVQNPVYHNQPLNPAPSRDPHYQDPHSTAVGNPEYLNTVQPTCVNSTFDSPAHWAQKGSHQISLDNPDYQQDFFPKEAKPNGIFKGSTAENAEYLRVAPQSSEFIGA
How it was run: (§1)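 A431 cells grown to about 70% confluence, serum-starved 24 h, then given compound (0.1–5 µM) for 2 h and stimulated with EGF 20 ng/mL for 5 min. Lysates loaded at equal total protein (BCA), run on 8% SDS-PAGE and blotted to PVDF. Probed with anti-phosphotyrosine PY20 and an HRP anti-mouse secondary, detected by ECL. Bands quantified against controls with and without EGF, no drug.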

[2] = molecular target: Epidermal growth factor receptor (Homo sapiens) (UniProt P00533); assay: Inhibition of EGFR autophosphorylation in human A431 cells at 0.1 uM; type: cell-based; conditions: A-431; how it was run: as §1
[3] = Partition coefficient, log P at pH 7.4; type: physicochemical; conditions: octanol/water
How it was run: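 Shake-flask method with back-extraction. Radiotracer placed in mutually saturated octanol and PBS pH 7.4, vortexed and centrifuged (3000 rpm, 10 min, rt). Both phases gamma-counted. 0.5 mL of octanol re-extracted against an equal volume of PBS and counting repeated. log P is taken from the octanol/buffer count ratio.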

Serum = assay: Protein binding in human serum; type: ADME, cell-free
How it was run: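 Radioiodinated tracer (≈370 kBq) incubated in 1 mL fresh human serum at 37 °C. Duplicate 100 µL samples taken at 15 min, 1, 2, 4 and 21 h. Proteins precipitated with 200 µL ethanol, cooled to 4 °C and centrifuged. Pellet washed with ethanol and gamma-counted. Pellet activity is expressed as % of total activity.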

Liver [4] = assay: Biodistribution in CD1 mouse liver at 175 to 200 kBq, iv after 1 hr; type: ADME, organism-based; conditions: in vivo
How it was run: (§2)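 Female CD-1 mice (20-25 g, groups of 5) given the radioiodinated compound via tail vein, 175-200 kBq in saline (100 µL) with 0.1% Tween 20. Injected dose taken as syringe activity before minus after. Killed at 1 and 4 h; organs removed, weighed and gamma-counted. Values are % ID per total organ, mean ± SD.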

Liver [5] = assay: Biodistribution in CD1 mouse liver at 175 to 200 kBq, iv after 4 hrs; type: ADME, organism-based; conditions: in vivo; how it was run: as §2
Stomach [6] = assay: Biodistribution in CD1 mouse stomach at 175 to 200 kBq, iv after 1 hr; type: ADME, organism-based; conditions: in vivo; how it was run: as §2
Stomach [7] = assay: Biodistribution in CD1 mouse stomach at 175 to 200 kBq, iv after 4 hrs; type: ADME, organism-based; conditions: in vivo; how it was run: as §2
Thyroid gland [8] = assay: Biodistribution in CD1 mouse thyroid at 175 to 200 kBq, iv after 1 hr; type: ADME, organism-based; conditions: in vivo; how it was run: as §2
Thyroid gland [9] = assay: Biodistribution in CD1 mouse thyroid at 175 to 200 kBq, iv after 4 hrs; type: ADME, organism-based; conditions: in vivo; how it was run: as §2

IC50 (A-431)	inhibition [1]	Activity [2]	logD [3]	Activity (Serum)	Drug uptake (Liver [4])	Drug uptake (Liver [5])	Drug uptake (Stomach [6])	Drug uptake (Stomach [7])	Drug uptake (Thyroid gland [8])	Drug uptake (Thyroid gland [9])	SMILES
2000 nM	100%	Active									O=C(CCI)Nc1ccc2ncnc(Nc3ccc(F)c(Cl)c3)c2c1
3000 nM	100%	Active									O=C(CCBr)Nc1ccc2ncnc(Nc3ccc(F)c(Cl)c3)c2c1
			2.25	6%	6.1 %ID	2.3 %ID	35.2 %ID	3.9 %ID	5.7 %ID	13.2 %ID	O=C(CC[125I])Nc1ccc2ncnc(Nc3ccc(F)c(Cl)c3)c2c1
25000 nM	95%										Nc1ccc2ncnc(Nc3ccc(F)c(Cl)c3)c2c1
